Measured values from ChEMBL document CHEMBL1153904, “FR290581, a novel sordarin derivative: synthesis and antifungal activity” (Bioorg Med Chem Lett, 2009).
≈ marks a conversion by molar mass, not a printed value.

Legend:
Candida albicans [1] = test: Antifungal activity against Candida albicans ATCC 90028; format: functional
Candida albicans [2] = test: Antifungal activity against fluconazole-resistant Candida albicans 22009; format: functional
Nakaseomyces glabratus = test: Antifungal activity against Candida glabrata ATCC 90030; format: functional
Method in brief: (§1)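 Read-out is the minimum inhibitory concentration, in µg/mL.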

Candida tropicalis = test: Antifungal activity against Candida tropicalis 21005; format: functional; method in brief: as §1
Candida parapsilosis = test: Antifungal activity against Candida parapsilosis ATCC 22019; format: functional; details: Lodderomyces parapsilosis; method in brief: as §1
Aspergillus fumigatus = test: Antifungal activity against Aspergillus fumigatus ATCC 204305; format: functional; method in brief: as §1
Candida albicans [3] = test: Antifungal activity against Candida albicans FP633 in po dosed ICR mouse assessed as kidney burden per gram of tissue at 20 mg/kg, po after 24 hrs of inoculation; format: functional
Method in brief: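 Mouse systemic C. albicans infection, oral dosing, n = 5 per group. Kidney fungal burden was read as log cfu per g kidney at 24 h after inoculation and expressed as the change relative to the 0 h control. Significance was tested against the 0 h control by Dunnett comparison.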

Cryptococcus neoformans = test: Antifungal activity against Cryptococcus neoformans TIMM 0354; format: functional; method in brief: as §1
Candida albicans [4] = test: Antifungal activity against Candida albicans […] in ICR mouse serum drug administered po twice a day; format: functional
Method in brief: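 MIC measured in mouse serum, in µg/mL.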

[5] = Cmax in mouse at 2 mg/kg, po; format: ADME, organism-based; set-up: dose 2 mg/kg, route oral; details: in vivo
Method in brief: (§2)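 Mice received a single oral dose of 2 mg/kg. Cmax is reported in µg/mL and half-life in hours.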

[6] = Half life in mouse at 2 mg/kg, po; format: ADME, organism-based; set-up: dose 2 mg/kg, route oral; details: in vivo; method in brief: as §2
Candida albicans [7] = test: Antifungal activity against Candida albicans FP633 in po dosed ICR mouse candidiasis model treated after 1 hr post infection for 4 days; format: functional
Method in brief: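 ED50 (mg/kg) determined in a mouse systemic candidiasis model, with compound given orally.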

Compound	MIC (Candida albicans [1])	MIC (Candida albicans [2])	MIC (Nakaseomyces glabratus)	MIC (Candida tropicalis)	MIC (Candida parapsilosis)	MIC (Aspergillus fumigatus)	deltalog10CFU (Candida albicans [3])	MIC (Cryptococcus neoformans)	MIC (Candida albicans [4])	Cmax [5]	half-life [6]	ED50 (Candida albicans [7])
OC(Cn1cncn1)(Cn1cncn1)c1ccc(F)cc1F [FLUCONAZOLE]	0.125 µg/mL (≈ 0.408 µM)	128 µg/mL (≈ 418 µM)	16 µg/mL (≈ 52.2 µM)	0.25 µg/mL (≈ 0.816 µM)	1 µg/mL (≈ 3.27 µM)	> 128 µg/mL	-0.19	0.25 µg/mL (≈ 0.816 µM)	–	–	–	–
CCCC[C@@H]1C[C@H](C23C[C@@H]4[C@H](C)CC[C@H]4[C@@]4(C=O)CC2C=C(C(C)C)[C@@]34C(=O)O)O[C@H]1CN1CCC(N2C[C@@H](C)O[C@@H](C)C2)CC1	0.5 µg/mL (≈ 0.783 µM)	0.5 µg/mL (≈ 0.783 µM)	1 µg/mL (≈ 1.57 µM)	0.5 µg/mL (≈ 0.783 µM)	8 µg/mL (≈ 12.5 µM)	128 µg/mL (≈ 200 µM)	-1.09	4 µg/mL (≈ 6.26 µM)	0.25 µg/mL (≈ 0.391 µM)	1000 ng/mL	3.4 h	2 mg/kg
CO[C@H]1[C@@H](O)[C@H](O)[C@H](OC[C@@]23C[C@@H]4[C@H](C)CC[C@H]4[C@@]4(C=O)CC2C=C(C(C)C)[C@@]34C(=O)O)O[C@@H]1C [SORDARIN]	32 µg/mL (≈ 65 µM)	64 µg/mL (≈ 130 µM)	64 µg/mL (≈ 130 µM)	64 µg/mL (≈ 130 µM)	> 128 µg/mL	> 128 µg/mL	–	> 128 µg/mL	32 µg/mL (≈ 65 µM)	20 ng/mL	0.33 h	> 40 mg/kg
